Screens from PubChem BioAssay.
Tcruzi prolif: T. cruzi proliferation inhibition | T. cruzi beta-gal in NIH3T3, GalScreen luminescence, 90 h | inhibition, % at 8.34 µM | hit rate 5.9% among 77,000 | AID 624255;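 active means mean inhibition above about 93%, with at least 55% of replicates each passing it, limit read from the data, passing the limit was not always enough; inconclusive means only one of those two conditions holds; inactive means neither condition holds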
IDH1 mut inh: inhibitors of human IDH1 R132H; inhibition, % at 10 µM; IDH1 R132H reductase, diaphorase/resazurin fluorescence, 60 min; hit rate 0.18% among 70,000; in the data active means inhibition above about 34%; inconclusive means no clear call, values can overlap the other calls; inactive means below about 11%
Pf Dd2 inh: blocks growth of Plasmodium falciparum Dd2 parasites; P. falciparum Dd2 growth, SYBR Green, 72 h; hits give low values; activity change, % at 10 µM; hit rate 2.3% among 94,000; in the data active means activity change below about -80%; inconclusive means no clear call, values can overlap the other calls
KDM4C inh: KDM4C (human) demethylase inhibition. AID 720574. Q9H3R0. hit rate 0.15% among 96,000. inhibition, % at 12.5 µM. GST-KDM4C 2-372, H3K9me3 peptide, LANCE TR-FRET;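 active means mean replicate inhibition above about 25%, with at least 55% of replicates also reaching it, limit read from the data, passing the limit was not always enough; inconclusive means only one of those two conditions met; inactive means neither condition met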
Target sequence (Q9H3R0 2-372 limits assumed): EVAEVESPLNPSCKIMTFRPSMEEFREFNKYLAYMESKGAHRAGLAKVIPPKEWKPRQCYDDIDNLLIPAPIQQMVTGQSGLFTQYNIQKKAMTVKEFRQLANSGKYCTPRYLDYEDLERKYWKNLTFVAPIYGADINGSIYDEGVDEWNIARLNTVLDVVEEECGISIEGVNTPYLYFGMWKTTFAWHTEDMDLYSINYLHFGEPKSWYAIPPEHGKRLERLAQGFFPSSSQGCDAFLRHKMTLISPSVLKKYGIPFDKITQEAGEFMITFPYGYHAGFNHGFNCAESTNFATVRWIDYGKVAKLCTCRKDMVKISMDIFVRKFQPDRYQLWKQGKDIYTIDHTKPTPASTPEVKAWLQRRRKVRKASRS
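Material: GST-tagged GASC-1 (JMJD2C) catalytic fragment, aa 2-372. Input: enzyme final amount 10 nM. Medium: HEPES buffer, pH 7.5, plus ascorbate. Reagent: H3K9me3 peptide substrate, Fe(II), 2-oxoglutarate. Doses: single dose. Times: reaction 30 min RT, detection step 1 h RT. Measured by: LANCE TR-FRET. Evaluation: Fall in 671/618 emission ratio as inhibition.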
Hits are given with their value; - = inactive; ? = inconclusive; . = not tested or not shown. Shown are actives, neighbours in structure and some others; about 5.8% of the full set was active somewhere.

SMILES	Tcruzi prolif	IDH1 mut inh	Pf Dd2 inh	KDM4C inh
O=C(CCCCCC(=O)Nc1ccccc1O)N/N=C/[C@@H](O)[C@H](O)[C@H](O)CO	.	-	.	.
C[C@@H]1CN([C@H](C)CO)C(=O)c2cc(NC(=O)Nc3ccc(F)cc3)ccc2O[C@@H](C)CCCCO[C@H]1CN(C)Cc1ccc2c(c1)OCO2	-	-	-	-
COc1cccc(C#Cc2ccc([C@H]3[C@@H](CO)N(C(=O)C4CCC4)[C@H]3C#N)cc2)c1	-	-	-85.6	-
CN1c2ccc(C#Cc3cccnc3)cc2[C@@H]2[C@@H](CCN2S(=O)(=O)c2ccccc2F)[C@@H]1CO	-	.	-87.9	-
CN1c2ccc(C#Cc3cccnc3)cc2[C@@H]2[C@@H](CCN2C(=O)C2CCC2)[C@@H]1CO	.	.	-87.4	-
COc1cccc(S(=O)(=O)N2CCCCN3[C@@H](CO)[C@@H](c4ccc(C5=CCCCC5)cc4)[C@@H]3C2)c1	-	.	-84	-
Cc1ccc(S(=O)(=O)NCC[C@H]2CC[C@@H](NC(=O)CC3CC3)[C@H](CO)O2)cc1	-	-	-	-
COc1ccc2c3c([nH]c2c1)[C@@H](CO)N(Cc1cccc(F)c1)CC31CCN(Cc2ccccn2)CC1	.	.	-91.9	-
C[C@@H]1CCCCO[C@H](CN(C)S(=O)(=O)c2ccc(F)cc2)[C@H](C)CN([C@@H](C)CO)C(=O)c2cc(NS(=O)(=O)c3ccc(Cl)cc3)ccc2O1	-	.	-	-
C[C@@H]1CN([C@H](C)CO)C(=O)c2cc(NC(=O)Cc3ccccc3)ccc2O[C@@H](C)CCCCO[C@@H]1CN(C)S(=O)(=O)c1ccccc1	.	-	-81.1	-
O=C(Nc1ccccc1)N1CCCCN2[C@H](C1)[C@H](c1ccc(-c3ccncc3)cc1)[C@@H]2CO	-	.	-	-
CN1c2ccc(-c3ccc(F)cc3)cc2[C@H]2[C@H](CCN2C(=O)C2CCOCC2)[C@H]1CO	-	.	-	-
C[C@@H]1CCCCO[C@@H](CN(C)S(=O)(=O)c2ccc(F)cc2)[C@H](C)CN([C@H](C)CO)C(=O)c2cc(NC(=O)Cc3ccccc3)ccc2O1	-	-	-	-
CC(C)NC(=O)N1[C@H](CO)[C@@H](c2ccc(-c3ccc(F)cc3)cc2)[C@@H]1C#N	-	.	-	-
C[C@H]1CCCCO[C@@H](CN(C)C(=O)C2CCCCC2)[C@@H](C)CN([C@@H](C)CO)C(=O)c2cc(NC(=O)NC3CCCCC3)ccc2O1	-	.	-82.3	-
Cc1cc(C)c2oc(-c3ccc(NC(=O)COc4ccccc4[N+](=O)[O-])cc3)nc2c1	.	-	.	.
C[C@@H]1CN([C@H](C)CO)S(=O)(=O)c2ccc(C3=CCCC3)cc2O[C@@H]1CN(C)C(=O)c1ccc(F)cc1	.	-	-	-
C[C@@H]1CCCCO[C@@H](CN(C)C(=O)Nc2cccc3ccccc23)[C@@H](C)CN([C@@H](C)CO)C(=O)c2cc(NC(=O)Nc3cccc4ccccc34)ccc2O1	-	.	-83.3	-
C/C=C/c1ccc2c(c1)[C@@H]1[C@@H](CCN1S(=O)(=O)c1ccc(C)cc1)[C@@H](CO)N2	-	.	-	-
C[C@@H]1CN([C@@H](C)CO)C(=O)c2cc(NC(=O)Nc3ccc(C(F)(F)F)cc3)ccc2O[C@@H]1CN(C)CC1CCCCC1	-	-	-83	-
CCOc1ccccc1NC(=O)C(C)Oc1ccc(OC)cc1 (stereo unspecified)	.	-	.	.
O=C(COc1ccc(Cl)cc1Br)Nc1ccccc1C(=O)Nc1ccccc1	.	-	.	.
Cc1ccc(S(=O)(=O)N(C)C[C@H]2OCCCC[C@H](C)Oc3ccc(NC(=O)Nc4ccc5c(c4)OCO5)cc3C(=O)N([C@@H](C)CO)C[C@H]2C)cc1	-	-	-82.0	-
C[C@H](CO)N1C[C@H](C)[C@@H](CN(C)Cc2ccc(Oc3ccccc3)cc2)Oc2ccc(NS(=O)(=O)c3cn(C)cn3)cc2CC1=O	-	-	-90	-
CCc1cc(C(=O)OC)c(NC(=S)Nc2ccc(S(=O)(=O)N3CCOCC3)cc2)s1	.	-	.	.
SMILES	Tcruzi prolif	IDH1 mut inh	Pf Dd2 inh	KDM4C inh
COc1ccc(S(=O)(=O)N(C)C[C@@H]2OCCCC[C@@H](C)Oc3ccc(NC(=O)Nc4ccc(C(F)(F)F)cc4)cc3C(=O)N([C@H](C)CO)C[C@@H]2C)cc1	-	.	-84	-
COc1ccc(C#Cc2cccc(-c3nc(C(=O)Nc4ccc(-c5ccccc5)cc4)cc4c3[C@@H](CCO)N(S(=O)C(C)(C)C)C4)c2)cc1OC (stereo partly specified)	.	.	-88.9	-
COc1cccc(C#Cc2ccc([C@H]3[C@@H](C#N)N(C(=O)C4CCCC4)[C@@H]3CO)cc2)c1	.	.	-83.3	-
C[C@@H]1CN([C@H](C)CO)C(=O)c2cc(NC(=O)Cc3cn(C)c4ccccc34)ccc2O[C@H]1CN(C)S(=O)(=O)c1ccccc1	-	-	-	-
C[C@@H]1CN([C@H](C)CO)S(=O)(=O)c2ccc(Br)cc2O[C@H]1CN(C)Cc1ccncc1	-	42.0	-	-
COc1cccc(CN2CCC3(CC2)CN(C(=O)C2CC2)[C@H](CO)c2c3c3ccc(OC)cc3n2C)c1	.	.	-85	-
C[C@@H]1CN([C@@H](C)CO)C(=O)c2cccc(NC(=O)CCCCCC(=O)Nc3ccccc3N)c2O[C@@H]1CN(C)S(=O)(=O)c1cccs1	.	-	-92	-
CN1[C@H](C(=O)NCc2ccccc2F)[C@@H](CO)[C@@H]2Cn3c(ccc(C4=CCCC4)c3=O)[C@@H]21	-	.	.	-
C[C@H]1CN([C@@H](C)CO)C(=O)c2c(c3ccccc3n2C)-c2ccccc2CO[C@@H]1CN(C)Cc1ccc(-c2ccccc2)cc1	.	.	-91.5	-
C[C@H]1CN([C@@H](C)CO)C(=O)c2cccc(NC(=O)CCCCCC(=O)Nc3ccccc3N)c2O[C@@H]1CN(C)Cc1ccc(Oc2ccccc2)cc1	.	-	-82	-
C[C@H]1CN([C@@H](C)CO)C(=O)c2cccc(NC(=O)C3CC3)c2O[C@@H]1CN(C)Cc1ccc(-c2ccccc2)cc1	-	.	-	-
C[C@@H]1CN([C@H](C)CO)C(=O)c2cccc(NC(=O)CCCCCC(=O)Nc3ccccc3N)c2O[C@H]1CN(C)Cc1ccc2c(c1)OCO2	.	-	-90	-
C[C@@H]1O[C@@H](OC[C@H]2O[C@@H](c3c(O)cc4oc(-c5ccc(O)c(O)c5)cc(=O)c4c3O)[C@H](O)[C@@H](O)[C@@H]2O)[C@H](O)[C@H](O)[C@H]1O	.	-	.	.
COCC#Cc1ccc([C@H]2[C@H](CO)N3C(=O)CN(C(=O)CN4CCOCC4)C[C@@H]23)cc1	.	.	-85.3	-
COCc1nc2ccccc2n1CCOc1ccc(Cl)cc1Cl	.	-	.	.
C[C@@H]1CN([C@@H](C)CO)S(=O)(=O)c2ccc(-c3cccc(C#N)c3)cc2O[C@H]1CN(C)C(=O)c1ccccc1	-	-	-	-
C[C@H](CO)N1C[C@H](C)[C@@H](CN(C)Cc2ccncc2)Oc2cc(C3=CCCC3)ccc2S1(=O)=O	-	47.5	-	-
O=S(=O)(Cc1ccccc1)N1[C@H](CO)[C@@H](c2ccccc2)C12CN(CCC(F)(F)F)C2	.	.	-84	-
OC(CSc1cccc2cccnc12)Cn1c2ccccc2c2ccccc21 (stereo unspecified)	.	-	.	.
C[C@H](CO)N1C[C@H](C)[C@@H](CN(C)S(C)(=O)=O)Oc2c(NC(=O)CCCCCC(=O)Nc3ccccc3N)cccc2C1=O	.	-	-	-
C[C@@H]1CN([C@H](C)CO)C(=O)c2cc(NC(=O)CCCCCC(=O)Nc3ccccc3N)ccc2O[C@@H]1CN(C)Cc1ccc(Oc2ccccc2)cc1	.	.	-	-
